Columns and labels:
[1] = folding enthalpy; higher = less favourable; fluorescence melt of hairpins on a sequencing array, two-state fit; details: sodium 0.088 M
Outline: (§1)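 In 50 mM Na-HEPES pH 8.0 containing 25 mM NaCl, hairpins from the library on a sequenced MiSeq flow cell were imaged for Cy3 fluorescence at 2.5 °C steps up to 60 °C, with Cy3 and quencher oligos annealed. After normalisation to pre-quench Cy3 and to control constructs, two-state fits with bootstrapping gave melting temperature and folding enthalpy. Four replicates were combined by inverse-variance weighting, and fitted temperatures were shifted up by 9.35 °C to match UV melts.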

[2] = melting temperature; fluorescence melt of hairpins on a sequencing array, two-state fit, raised by 9.35 °C to match UV melts; details: sodium 0.088 M
Outline: as §1

Sequence | folding enthalpy [1] | Tm [2]
GTCCTCTCGAAAGAGGAC (((..(((....)))))) | -36.2 kcal/mol | 58.5 °C
GCACAAGGAAACTTATGC (((.(((....))).))) | -18.7 kcal/mol | 29.4 °C
GCCCCAGGAAACTAGGGC ((((.((....)).)))) | -29.1 kcal/mol | 46.4 °C
GGTGTCGAAAGACCGACC ((((((....)))..))) | -14.9 kcal/mol | 39.1 °C
GATCAGCATACTGATC ((((((....)))))) | -38.5 kcal/mol | 51.4 °C
GTTAAAGGAAACTTTAGC (.(((((....))))).) | -20.6 kcal/mol | 27.6 °C
GATTACGAAAGTATGATC ((((((....)))..))) | -6.67 kcal/mol | 14.5 °C
GGTGCCCGAAAGGGAACC (((.(((....))).))) | -35.8 kcal/mol | 65.1 °C
GGTTTGGGAAACCAAACC (((((((....))))))) | -40.3 kcal/mol | 64.6 °C
GTCCGCGAAAGCGGAGAC ((((((....)))..))) | -7 kcal/mol | 56.8 °C
GATAGCGAAAGCTCTATC ((((((....)))..))) | -11.1 kcal/mol | 26.4 °C
GCTGCGCGAAAGCAAAGC (((..((....))..))) | -30.6 kcal/mol | 62 °C
GCTTCACCGAAAGGTAGC (((..(((....)))))) | -16.8 kcal/mol | 35.3 °C
GCTGCGCGAAAGCGATGC ((..(((....)))..)) | -18.6 kcal/mol | 58 °C
GATCTTCAAGAAGATC ((((((....)))))) | -33.5 kcal/mol | 46 °C
GACACGGGAAACCGTACC (..((((....))))..) | -8.11 kcal/mol | 27.9 °C
GACAGCGAAAGCTGGTC ((((((....))).))) | -11.8 kcal/mol | 55 °C
GGGTTTGAAAAAACCC ((((((....)))))) | -40 kcal/mol | 58.4 °C
GTCGATGGAAACATTGAC (((.(((....))).))) | -36.2 kcal/mol | 48.3 °C

Sequence | folding enthalpy [1] | Tm [2]
GCTGTCGAAAGACGTAGC ((((((....)))..))) | -22.7 kcal/mol | 48.1 °C
GATCCTGGGCAGGATC ((((((....)))))) | -35.7 kcal/mol | 54.2 °C
GGGGCTGGAAACAGTCCC (((.(((....))).))) | -50.6 kcal/mol | 59.1 °C
GATCTTACGAAGATC ((((((...)))))) | -34.6 kcal/mol | 42.9 °C
GATCGTTGCCACGATC ((((((....)))))) | -39.9 kcal/mol | 54.5 °C
GTGATGGGAAACCGTTAC ((.(.((....)).).)) | -18.6 kcal/mol | 31 °C
GGCGTGGGAAACCGCGTC (.((.((....)).)).) | -27.4 kcal/mol | 52.2 °C
GAGGATGGAAACATTCTC (((.(((....))).))) | -25.5 kcal/mol | 42.6 °C
GATCTGGACCAGATC ((((((...)))))) | -39.7 kcal/mol | 49.9 °C
GTCAAACGAAAGTTCGAC (((.(((....))).))) | -30.7 kcal/mol | 43.1 °C
GATCGAGCGTCGATC ((((((...)))))) | -31.7 kcal/mol | 51 °C
GGTAGCCGAAAGGCGACC (((.(((....))).))) | -24.5 kcal/mol | 66.9 °C
GCCTAGCGAAAGCGGGGC (((..((....))..))) | -22.3 kcal/mol | 65.9 °C
GATCACTGTAGTGATC ((((((....)))))) | -39.7 kcal/mol | 60.6 °C
GAAACCCGAAAGGGCTTC (((.(((....))).))) | -24.9 kcal/mol | 46.4 °C
GTCGCCGGAAACGGCAAC ((.((((....)))).)) | -11.2 kcal/mol | 47.1 °C
CGCGGAAATCTCCGCG ((((((....)))))) | -40.2 kcal/mol | 62.2 °C
GATGTGGGAAACTACATC (((((.(....).))))) | -36.5 kcal/mol | 44.9 °C
GATCAGCTAACTGATC ((((((....)))))) | -40 kcal/mol | 49.7 °C

Source: the array DNA melting data of Ke et al. (doi:10.1101/2024.01.08.574731)
